Data from ChEMBL document CHEMBL1158826, “Anti-inflammatory activity of verminoside from Kigelia africana and evaluation of cutaneous irritation in cell cultures and reconstituted human epidermis” (J Nat Prod, 2005).
Activity calls are given as the source filed them. No cut-off for these calls is given here.

How the values were obtained:
[1] = system: J774.A1; experiment: Antiinflammatory activity against mouse J774A1 macrophages assessed as inhibition of LPS-induced NO release pretreated for 1 hr before LPS challenge measured after 24 hrs by Griess method; type: functional, cell-based
Method in brief: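 Nitrite measured in medium by Griess reaction 24 h after LPS (6 × 103 u/mL). J774.A1 cells plated at 1.5 × 106 in P60 plates. Test solutions in PBS (0.01-1 mM) were added 1 h before and again together with LPS. Nitrite was read against a sodium nitrite standard curve in culture medium. Inhibition is given as % versus LPS-only cells. At least 3 independent experiments, 3 replicates each.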

[2] = system: J774.A1; experiment: Antiinflammatory activity against mouse J774A1 macrophages assessed as inhibition of LPS-induced iNOS expression pretreated for 1 hr before LPS challenge and measured after 24 hrs by Western blot analysis; type: functional, cell-based
Method in brief: (§1)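 J774.A1 cells were given test solutions in PBS (0.01-1 mM) 1 h before and together with LPS (6 × 103 u/mL). After 24 h with LPS, cells were lysed and iNOS protein detected by Western blot with densitometry. Results are % inhibition versus LPS alone, from 3-6 independent experiments in triplicate. One-way ANOVA.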

[3] = Cytotoxicity against reconstituted human epidermal cells assessed as cell viability after 24 hrs by MTT assay; type: cell-based
Method in brief: (§2)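 Epidermis tissues were dosed topically with 50 µL of PBS solutions (extract 1-3%, compound 0.25-1%) in duplicate and kept at 37 °C, 5% CO2 for 24 or 72 h, with medium changed daily. Controls were PBS pH 7.2 and SDS 0.25%. After washing, MTT (0.5 mg/mL) was added for 3 h at 37 °C and OD read at 570 nm. Results are % viability versus PBS-treated epidermis.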

[4] = Cytotoxicity against reconstituted human epidermal cells assessed as cell viability after 72 hrs by MTT assay; type: cell-based; method in brief: as §2
[5] = species: Homo sapiens; experiment: Antiinflammatory activity against reconstituted human epidermis model assessed as inhibition of IL1alpha release after 24 hrs by ELISA relative to control; type: functional; settings: Skin epidermis
Method in brief: (§3)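 Reconstituted human epidermis (0.63 cm2, differentiated from normal human keratinocytes) received 50 µL of PBS solutions applied topically. Concentrations were 1, 2, 3% for extract and 0.25, 0.5, 1% for pure compound. Tissues were held at 37 °C, 5% CO2, with daily medium change. Underlying medium was collected at 24 or 72 h and IL-1α (pg/mL) quantified by ELISA. Controls were PBS and SDS 0.25%. Three independent experiments.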

[6] = species: Homo sapiens; experiment: Antiinflammatory activity against reconstituted human epidermis model assessed as inhibition of IL1alpha release after 72 hrs by ELISA relative to control; type: functional; settings: Skin epidermis; method in brief: as §3
[7] = system: Skin epidermis; experiment: Effect on morphological changes in reconstituted human epidermis model assessed as induction of tissue degeneration and necrosis after 24 hrs; type: functional
Method in brief: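 Reconstituted epidermis was dosed topically with PBS solutions at 1-3% (extract) or 0.25-1% (compound), with PBS and SDS 0.25% as controls. After 24 or 72 h, tissues were fixed in 10% formalin, dehydrated through ethanol and toluene, and paraffin-embedded. Sections of 5 µm were stained with H&E and examined by light microscopy at 200×.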

[8] = system: J774.A1; experiment: Antiinflammatory activity against mouse J774A1 macrophages assessed as inhibition of LPS-induced iNOS expression at 1 mM treated 1 hr before LPS challenge and measured after 24 hrs by Western blot analysis; type: functional, cell-based; method in brief: as §1
[9] = system: J774.A1; experiment: Cytotoxicity against mouse J774A1 macrophages grown in monolayers by MTT assay; type: cell-based
Method in brief: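 Monolayer J774.A1 cells were exposed to test solutions in PBS, 0.01-1 mM for pure compounds and 1-1000 µg/mL for extract. Viability was read by MTT assay and expressed as % of PBS-treated controls. Experiments were repeated at least three times with three or more observations each. ANOVA with Bonferroni.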

For `O=C(/C=C/c1ccc(O)c(O)c1)O[C@@H]1C2C=CO[C@H](O[C@@H]3O[C@H](CO)[C@@H](O)[C@H](O)[C@H]3O)C2[C@]2(CO)O[C@H]12` (some centres undefined) [VERMINOSIDE], which Activity [1] is on record?
The Activity was “Dose-dependent effect”.

What about the Activity [2] of the same compound?
Its Activity is “Dose-dependent effect”.

What about the Activity [3] of the same compound?
The Activity was “Non-toxic”.

And the Activity [4]?
Its Activity is “Non-toxic”.

With `CCCCCCCCCCCCOS(=O)(=O)[O-].[Na+]` as the compound, how does the Activity [5] read?
Its Activity is 250 pg/mL.

And the Activity [6]?
Its Activity is 110 pg/mL.

And the Activity [7]?
The Activity was “Active”.

For `C[C@@H]1O[C@@H](O[C@@H]2[C@@H](O)[C@H](OCCc3ccc(O)c(O)c3)O[C@H](CO)[C@H]2OC(=O)/C=C/c2ccc(O)c(O)c2)[C@H](O)[C@H](O)[C@H]1O` [ACETOSIDE], which Activity [8] is on record?
The Activity was “Active”.

What about the EC50 [9] of the same compound?
Its EC50 is 490 µM.
